This is an account of results in ChEMBL document CHEMBL4813913, “In vitro identification of imidazo[1,2-a]pyrazine-based antileishmanial agents and evaluation of L. major casein kinase 1 inhibition” (Eur J Med Chem, 2021).

A short description of data set [1]: Selectivity index, ratio of CC50 for mouse RAW264.7 cells to IC50 for amastigote stage of Leishmania amazonensis (MHOM/BR/73/M2269) infected in mouse RAW264.7 cells. The format is toxicity, cell-based. The settings on record: read-out: Ratio CC50/IC50. In outline:
(§1)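 Selectivity index is CC50 on RAW 264.7 or MRC-5 cells divided by IC50 on intracellular amastigotes.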

The test system of a further data set is Leishmania amazonensis. The data set is described as follows: Antileishmanial activity against amastigote stage Leishmania amazonensis (MHOM/BR/73/M2269) infected in mouse RAW264.7 cells assessed as reduction in parasitic proliferation measured by SYBR Green 1 dye based fluorescence assay. The settings on record: MHOM/BR/73/M2269, RAW264.7. The format is functional, organism-based. In outline:
(§2)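 RAW 264.7 macrophages seeded at 100,000 cells/well in DMEM with 10% heat-inactivated FBS, 24 h at 37 °C, 5% CO₂. Infected with plateau-phase promastigotes (parasite:macrophage 16:1) for 24 h. Compounds serially diluted, final 391 nM–100 μM. Amastigote viability read by SYBR Green I after lysis and 3 freeze-thaw cycles. IC50 by nonlinear regression against excipient-treated controls. Miltefosine reference.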

In a further data set the test system is Leishmania infantum. Nature of the data set: Antileishmanial activity against amastigote stage of Leishmania infantum (MHOM/FR/2008/LEM5700) infected in mouse RAW264.7 cells assessed as reduction in parasitic proliferation measured by SYBR Green 1 dye based fluorescence assay. The format is functional, organism-based. The settings on record: MHOM/FR/2008/LEM5700, RAW264.7. A digest of the protocol: as §2

Data set [2] concerns the target Dual specificity tyrosine-phosphorylation-regulated kinase 1A (Rattus norvegicus, UniProt Q63470). The data set is described as follows: Inhibition of recombinant rat DYRK1A (1 to 499 ) expressed in bacterial expression system using KKISGRLSPIMTEQ as substrate in presence of ATP measured after 30 mins by ADP-Glo assay. The settings on record: 0.5 h. On the technique in general: In ADP-Glo the light output rises with the ADP produced.

For data set [3], the target named is Cyclin-dependent kinase 5/CDK5 activator 1 (Homo sapiens, UniProt Q00535). Nature of the data set: Inhibition of human recombinant CDK5/ p25 expressed in bacterial expression system using histone H1 as substrate in presence of ATP measured after 30 mins by ADP-Glo assay.
A further data set concerns Leishmania donovani. The data set is described as follows: Antileishmanial activity against amastigote stage of Leishmania donovani (MHOM/ET/67/HU3) infected in mouse RAW264.7 cells assessed as reduction in parasitic proliferation measured by SYBR Green 1 dye based fluorescence assay. The class given is functional, organism-based. Conditions: MHOM/ET/67/HU3, RAW264.7; call rule not given here. In outline:
as §2

For another data set, the target named is CDK2/Cyclin A2 (Homo sapiens, UniProt P24941). Nature of the data set: Inhibition of human CDK2/ cyclinA using histone H1 as substrate in presence of ATP measured after 30 mins by ADP-Glo assay. The format is protein-complex assay.
Data set [4] can be described thus: Selectivity index, ratio of CC50 for human MRC5 cells to IC50 for amastigote stage of Leishmania braziliensis (MHOM/BR/75/M2903b) infected in mouse RAW264.7 cells. The class given is toxicity, cell-based. Conditions: read-out: Ratio CC50/IC50. A digest of the protocol:
as §1

For data set [5], the target named is Dual specificity protein kinase CLK1 (Mus musculus, UniProt P22518). The data set is described as follows: Inhibition of recombinant mouse CLK1 expressed in bacteria using GRSRSRSRSRSR as substrate in presence of ATP measured after 30 mins by ADP-Glo assay.
Data set [6] can be described thus: Selectivity index, ratio of CC50 for human MRC5 cells to IC50 for amastigote stage of Leishmania donovani (MHOM/ET/67/HU3) infected in mouse RAW264.7 cells. The class given is toxicity, cell-based. Conditions: read-out: Ratio CC50/IC50. A digest of the protocol: as §1
For another data set, the target named is CDK9/cyclin T1 (Homo sapiens, UniProt P50750). Nature of the data set: Inhibition of human recombinant CDK9/CyclinT expressed in baculovirus infected Sf9 cells using YSPTSPSYSPTSPSYSPTSPSKKK as substrate in presence of ATP measured after 30 mins by ADP-Glo assay.
Data set [7] is described as follows: Toxicity against Galleria mellonella larva assessed as cuticular darkening at 50 mg/kg measured for 7 days. The class given is organism-based. The settings on record: in vivo, 168 h, time 7 day. In outline:
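G. mellonella larvae (6th stage, 260–320 mg), groups of ten. Injected in the 4th left pro-leg with 10 μL at 10–50 mg/kg; controls got PBS/DMSO (DMSO <40%). Kept in the dark at 37 °C. Survival and cuticular darkening scored daily for 7 days; death taken as no movement on stimulus. Kaplan-Meier with log-rank test; two independent experiments.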

Data set [8] concerns the target Serine/threonine-protein kinase pim-1 (Homo sapiens, UniProt P11309). The data set is described as follows: Inhibition of recombinant human PIM1 expressed in bacteria using histone H1 as substrate in presence of ATP measured after 30 mins by ADP-Glo assay. Conditions: 0.5 h.
A further data set has as its target Aurora kinase B (Homo sapiens, UniProt Q96GD4). The data set is described as follows: Inhibition of recombinant human AURKB expressed in baculovirus infected Sf9 cells using MBP as substrate in presence of ATP measured after 30 mins by ADP-Glo assay. The settings on record: sf9, 0.5 h.
Data set [9] is described as follows: Selectivity index, ratio of CC50 for human MRC5 cells to IC50 for amastigote stage of Leishmania infantum (MHOM/FR/2008/LEM5700) infected in mouse RAW264.7 cells. The format is toxicity, cell-based. The settings on record: read-out: Ratio CC50/IC50. In outline: as §1
The next data set deals with Leishmania braziliensis. Nature of the data set: Antileishmanial activity against amastigote stage of Leishmania braziliensis (MHOM/BR/75/M2903b) infected in mouse RAW264.7 cells assessed as reduction in parasitic proliferation measured by SYBR Green 1 dye based fluorescence assay. The format is functional, organism-based. In outline:
as §2

Data set [10] in a line: Selectivity index, ratio of CC50 for mouse RAW264.7 cells to IC50 for amastigote stage of Leishmania infantum (MHOM/FR/2008/LEM5700) infected in mouse RAW264.7 cells. The class given is toxicity, cell-based. Conditions: read-out: Ratio CC50/IC50. In outline: as §1
Data set [11] is described as follows: Cytotoxicity against mouse RAW264.7 cells assessed as reduction in cell growth measured after 48 hrs by SYBR Green 1 dye based fluorescence assay. A digest of the protocol: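 RAW 264.7 cells seeded at 100,000 cells/well in DMEM with 10% FBS, 24 h at 37 °C, 5% CO₂. Two-fold serial dilutions, final 49 nM–100 μM, for 48 h. Growth read by SYBR Green I. CC50 by nonlinear regression. Miltefosine reference; untreated cells as growth control.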

Data set [12] is described as follows: Selectivity index, ratio of CC50 for human MRC5 cells to IC50 for amastigote stage of Leishmania major (MHOM/IL/81/BNI) infected in BALB/c mouse peritoneal macrophages. The class given is toxicity. The settings on record: read-out: Ratio CC50/IC50. In outline: as §1
The nature of data set [13]: Selectivity index, ratio of CC50 for mouse RAW264.7 cells to IC50 for amastigote stage of Leishmania donovani (MHOM/ET/67/HU3) infected in mouse RAW264.7 cells. The class given is toxicity, cell-based. Conditions: read-out: Ratio CC50/IC50. A digest of the protocol: as §1
Data set [14] is described as follows: Selectivity index, ratio of CC50 for human MRC5 cells to IC50 for amastigote stage of Leishmania amazonensis (MHOM/BR/73/M2269) infected in mouse RAW264.7 cells. The settings on record: read-out: Ratio CC50/IC50. The class given is toxicity, cell-based. A digest of the protocol:
as §1

The next data set concerns Leishmania major. Nature of the data set: Antileishmanial activity against amastigote stage of Leishmania major (MHOM/IL/81/BNI) infected in BALB/c mouse peritoneal macrophages assessed as reduction in parasitic proliferation measured after 4 days by MayGrunwald-Giemsa stain based microscopic method. The class given is functional, organism-based. Conditions: Peritoneal macrophage, 96 h. In outline: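 BALB/c peritoneal macrophages on glass slides, 1.5×10⁵ cells/mL in RPMI 1640 with 15% FBS, 24 h attachment. Infected with stationary-phase promastigotes (1.5×10⁶/mL) for 24 h at 37 °C, 5% CO₂. Washed, then exposed 4 days to 100, 10, 1, 0.1 μM (DMSO ≤1% final). Methanol-fixed, May-Grunwald-Giemsa stained, amastigotes counted in 100 macrophages per duplicate well. IC50 from amastigotes/macrophage. Run twice.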

Data set [15] in a line: Cytotoxicity against human MRC5 cells assessed as reduction in cell viability measured after 96 hrs by resazurin assay. The class given is cell-based. In outline:
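Human MRC-5 fibroblasts grown in RPMI 1640 with 10% FBS. Exposed to 100, 10 and 1 μM in triplicate for 96 h. Then 10 μL of 700 μM resazurin added for 4 h and fluorescence read. Value is the mean of triplicates.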
On the technique in general: Alamar Blue is a resazurin reagent that responds to reducing activity.

Data set [16] in a line: Selectivity index, ratio of CC50 for mouse RAW264.7 cells to IC50 for amastigote stage of Leishmania major (MHOM/IL/81/BNI) infected in BALB/c mouse peritoneal macrophages. Conditions: read-out: Ratio CC50/IC50. The class given is toxicity. In outline:
as §1

A short description of data set [17]: Selectivity index, ratio of CC50 for mouse RAW264.7 cells to IC50 for amastigote stage of Leishmania braziliensis (MHOM/BR/75/M2903b) infected in mouse RAW264.7 cells. Conditions: read-out: Ratio CC50/IC50. The class given is toxicity, cell-based. In outline: as §1

Chain of Dual specificity protein kinase CLK1 (P22518 whole entry): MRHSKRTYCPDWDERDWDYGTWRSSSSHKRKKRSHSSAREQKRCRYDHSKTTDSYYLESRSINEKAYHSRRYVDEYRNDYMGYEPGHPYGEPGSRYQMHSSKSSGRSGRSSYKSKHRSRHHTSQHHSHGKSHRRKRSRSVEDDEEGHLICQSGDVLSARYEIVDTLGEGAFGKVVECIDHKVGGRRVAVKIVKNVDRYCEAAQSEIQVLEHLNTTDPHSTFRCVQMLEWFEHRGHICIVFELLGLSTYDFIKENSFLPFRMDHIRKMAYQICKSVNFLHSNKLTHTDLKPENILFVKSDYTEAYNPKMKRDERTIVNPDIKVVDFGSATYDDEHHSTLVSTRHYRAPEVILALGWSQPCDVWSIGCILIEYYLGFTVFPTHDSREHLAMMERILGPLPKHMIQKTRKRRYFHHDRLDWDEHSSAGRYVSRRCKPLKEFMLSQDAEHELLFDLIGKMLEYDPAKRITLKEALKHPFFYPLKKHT
Chain of Cyclin-dependent kinase 5/CDK5 activator 1 (Q00535 whole entry): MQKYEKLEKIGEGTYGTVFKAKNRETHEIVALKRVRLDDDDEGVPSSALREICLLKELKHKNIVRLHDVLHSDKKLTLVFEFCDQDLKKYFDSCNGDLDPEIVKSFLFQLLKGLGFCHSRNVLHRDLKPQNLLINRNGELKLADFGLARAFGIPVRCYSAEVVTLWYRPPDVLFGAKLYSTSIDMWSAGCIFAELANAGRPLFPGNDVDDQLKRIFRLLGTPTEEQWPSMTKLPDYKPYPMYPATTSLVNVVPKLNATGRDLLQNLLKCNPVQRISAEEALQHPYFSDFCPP
Chain of Cyclin-dependent kinase 5/CDK5 activator 1 (Q15078 whole entry, further chain): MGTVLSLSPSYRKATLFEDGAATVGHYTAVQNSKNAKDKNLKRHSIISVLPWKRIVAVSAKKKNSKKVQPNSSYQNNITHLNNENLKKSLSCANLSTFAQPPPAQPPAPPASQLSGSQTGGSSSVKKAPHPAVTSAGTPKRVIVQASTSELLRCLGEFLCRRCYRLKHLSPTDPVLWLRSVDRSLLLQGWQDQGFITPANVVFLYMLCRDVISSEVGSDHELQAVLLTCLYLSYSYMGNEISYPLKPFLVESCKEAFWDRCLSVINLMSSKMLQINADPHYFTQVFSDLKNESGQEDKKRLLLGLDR
Chain of Serine/threonine-protein kinase pim-1 (P11309 whole entry): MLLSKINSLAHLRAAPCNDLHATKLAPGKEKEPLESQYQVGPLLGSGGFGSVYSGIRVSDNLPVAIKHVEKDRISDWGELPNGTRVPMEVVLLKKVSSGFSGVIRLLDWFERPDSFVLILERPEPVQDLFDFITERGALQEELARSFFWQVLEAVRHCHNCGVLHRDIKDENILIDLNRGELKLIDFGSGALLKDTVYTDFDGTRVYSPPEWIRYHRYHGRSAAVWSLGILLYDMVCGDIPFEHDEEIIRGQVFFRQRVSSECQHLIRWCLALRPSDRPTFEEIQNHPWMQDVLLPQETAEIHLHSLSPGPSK
Chain of CDK9/cyclin T1 (O60563 whole entry): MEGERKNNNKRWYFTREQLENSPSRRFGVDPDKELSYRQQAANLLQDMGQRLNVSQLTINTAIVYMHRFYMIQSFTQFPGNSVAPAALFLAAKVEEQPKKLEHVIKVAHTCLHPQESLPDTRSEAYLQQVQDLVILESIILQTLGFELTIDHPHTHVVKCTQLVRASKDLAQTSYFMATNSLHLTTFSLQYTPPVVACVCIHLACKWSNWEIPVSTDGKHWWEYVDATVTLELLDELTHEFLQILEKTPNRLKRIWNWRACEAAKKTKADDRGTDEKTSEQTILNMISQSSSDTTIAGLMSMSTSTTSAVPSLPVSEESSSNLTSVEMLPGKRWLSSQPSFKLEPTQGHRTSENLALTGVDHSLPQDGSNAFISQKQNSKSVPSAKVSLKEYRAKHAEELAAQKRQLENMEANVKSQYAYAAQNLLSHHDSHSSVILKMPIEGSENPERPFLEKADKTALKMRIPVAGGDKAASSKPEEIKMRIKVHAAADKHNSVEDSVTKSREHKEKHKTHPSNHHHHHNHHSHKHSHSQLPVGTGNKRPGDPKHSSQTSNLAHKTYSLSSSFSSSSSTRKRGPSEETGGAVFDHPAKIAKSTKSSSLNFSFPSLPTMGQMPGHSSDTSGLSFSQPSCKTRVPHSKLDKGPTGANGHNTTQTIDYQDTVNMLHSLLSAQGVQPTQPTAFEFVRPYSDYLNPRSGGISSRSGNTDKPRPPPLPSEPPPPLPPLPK
Chain of CDK9/cyclin T1 (P50750 whole entry): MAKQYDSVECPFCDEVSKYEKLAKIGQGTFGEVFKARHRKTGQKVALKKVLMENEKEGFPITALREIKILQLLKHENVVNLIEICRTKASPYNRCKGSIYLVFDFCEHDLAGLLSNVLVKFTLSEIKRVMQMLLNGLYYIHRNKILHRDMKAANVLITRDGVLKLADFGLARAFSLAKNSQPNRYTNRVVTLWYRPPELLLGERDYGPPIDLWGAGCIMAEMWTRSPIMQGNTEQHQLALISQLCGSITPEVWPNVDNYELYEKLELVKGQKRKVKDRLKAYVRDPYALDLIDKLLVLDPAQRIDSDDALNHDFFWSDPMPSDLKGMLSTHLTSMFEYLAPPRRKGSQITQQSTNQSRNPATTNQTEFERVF
Chain of Aurora kinase B (Q96GD4 whole entry): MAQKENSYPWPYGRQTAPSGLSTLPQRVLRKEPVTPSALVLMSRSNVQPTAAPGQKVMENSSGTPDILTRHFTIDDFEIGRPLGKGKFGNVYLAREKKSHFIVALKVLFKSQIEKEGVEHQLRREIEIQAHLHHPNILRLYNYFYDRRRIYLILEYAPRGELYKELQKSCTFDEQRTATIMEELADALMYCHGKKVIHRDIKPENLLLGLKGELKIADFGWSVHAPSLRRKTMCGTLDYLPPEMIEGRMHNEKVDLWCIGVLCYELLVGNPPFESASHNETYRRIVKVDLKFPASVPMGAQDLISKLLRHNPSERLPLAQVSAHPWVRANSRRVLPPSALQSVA

Broadly, the IC50 is the concentration needed to halve the response being measured. In the case of `CN(C)c1nccn2c(-c3ccncc3)c(-c3ccc(F)cc3)nc12`, the selectivity ratio in data set [1] was determined as 1.5; in data set [4], 1.7; in data set [6] it was 36.5; in data set [9] it was 7.8. The IC50 in the data set with Leishmania amazonensis was 28.4 µM; with Leishmania infantum, 12.8 µM; in data set [3], greater than 10 µM; with Leishmania donovani, 2.74 µM; at CDK2/Cyclin A2, greater than 10 µM; in data set [5], greater than 10 µM. The IC50 at CDK9/cyclin T1 was greater than 10 µM; in the data set on Leishmania braziliensis, 57.9 µM. Also, the “inhibition (INH)” value (in data set [2]; in data set [8]; on Aurora kinase B) was “Not Active” each time. Further, the Activity result in data set [7] is given as “Non-Toxic”.
A word on the CC50: it is the concentration that lowers cell viability or growth by half. With `CCCCCCCCCCCCCCCCOP(=O)([O-])OCC[N+](C)(C)C` [MILTEFOSINE], the selectivity ratio in data set [10] was determined as 14.5; in [1], 10.2; in data set [12], 25.5; in data set [13], 23.5; in data set [14] it was 8.7; in data set [4], 4.4. Also, the selectivity ratio in data set [6] amounted to 20.1; in data set [16], 29.9; in data set [17], 5.2; in [9], 12.4. The IC50 is 4.22 µM in the data set on Leishmania amazonensis; 2.96 µM in the data set with Leishmania infantum; 1.83 µM with Leishmania donovani; 1.44 µM in the data set on Leishmania major; 8.33 µM with Leishmania braziliensis. For the same compound, the CC50 at 48 h in data set [11] came out at 43 µM. In addition, the CC50 at 96 h in [15] came to 36.8 µM.
